According to ChEMBL document CHEMBL5252671, “Design, synthesis and evaluation of the anti-breast cancer activity of 1,3-oxazolo[4,5-d]pyrimidine and 1,3-oxazolo[5,4-d]pyrimidine derivatives” (2023):
Active and inactive are the calls of the source. The calls are words filed in the database; no cut-off is given here.

Assays:
Type in all cases: functional
[1] = test system: MCF7; experiment: Antiproliferative activity against human MCF7 cells assessed as inhibition of cell growth at 1 X 10^-5 M measured for 48 hrs by sulforhodamine B assay relative to control; conditions: MCF7, 48 h, dose 1 10^-5M
Summary of the method: (§1)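 NCI one-dose screen. Cells were seeded at 5000-40000/well in RPMI 1640 with 5% FBS and 2 mM L-glutamine and preincubated 24 h at 37 °C in 5% CO2. Compound was added at 10⁻⁵ M for 48 h. Cells were then fixed with 10% TCA, stained with sulforhodamine B, washed with 1% acetic acid, solubilized in 10 mM Tris and read as OD at 510 nm.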

[2] = test system: MDA-MB-231; experiment: Antiproliferative activity against human MDA-MB-231 cells assessed as inhibition of cell growth at 1 X 10^-5 M measured for 48 hrs by sulforhodamine B assay relative to control; conditions: MDA-MB-231, 48 h, dose 1 10^-5M; summary of the method: as §1
[3] = test system: Hs-578T; experiment: Antiproliferative activity against human Hs-578T cells assessed as inhibition of cell growth at 1 X 10^-5 M measured for 48 hrs by sulforhodamine B assay relative to control; conditions: dose 1 10^-5M; summary of the method: as §1
[4] = test system: BT-549; experiment: Antiproliferative activity against human BT-549 cells assessed as inhibition of cell growth at 1 X 10^-5 M measured for 48 hrs by sulforhodamine B assay relative to control; conditions: BT-549, 48 h, dose 1 10^-5M; summary of the method: as §1
[5] = test system: T47D; experiment: Antiproliferative activity against human T47D cells assessed as inhibition of cell growth at 1 X 10^-5 M measured for 48 hrs by sulforhodamine B assay relative to control; conditions: dose 1 10^-5M; summary of the method: as §1
[6] = test system: MDA-MB-468; experiment: Antiproliferative activity against human MDA-MB-468 cells assessed as inhibition of cell growth at 1 X 10^-5 M measured for 48 hrs by sulforhodamine B assay relative to control; conditions: MDA-MB-468, 48 h, dose 1 10^-5M; summary of the method: as §1
[7] = test system: MCF7; experiment: Anticancer activity against human MCF7 cells measured at 48 hrs
Summary of the method: (§2)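 NCI DTP five-dose screen on the breast subpanel: compound at 0.01, 0.1, 1, 10 and 100 μM for 48 h. Cell density read by sulforhodamine B (protein content). GI50, TGI and LC50 were derived from the T, T0 and C optical densities using the NCI formulas.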

[8] = test system: MDA-MB-231; experiment: Anticancer activity against human MDA-MB-231 cells measured at 48 hrs; summary of the method: as §2
[9] = test system: Hs-578T; experiment: Anticancer activity against human Hs-578T cells measured at 48 hrs; summary of the method: as §2
[10] = test system: BT-549; experiment: Anticancer activity against human BT-549 cells measured at 48 hrs; summary of the method: as §2
[11] = test system: T47D; experiment: Anticancer activity against human T47D cells measured at 48 hrs; conditions: for CC50: read-out: LC50 (the source's name); summary of the method: as §2
[12] = test system: MDA-MB-468; experiment: Anticancer activity against human MDA-MB-468 cells measured at 48 hrs; summary of the method: as §2
[13] = test system: MDA-MB-231; experiment: Antiproliferative activity against human wild type MDA-MB-231 cells assessed as inhibition of cell growth at 10 to 30 uM measured for 24 hrs by trypan blue staining based MTT assay; conditions: dose 10-30 µM
Summary of the method: (§3)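 MDA cell lines were treated with 5-iodotubercidin (1 μM or 3 μM) or with test compound (10 μM or 30 μM). Drugs were dissolved in 0.225% DMSO, which also served as vehicle control. Proliferation was measured by Trypan Blue cell counting every 24 h for several consecutive days after seeding. MTT viability compared wild-type and mutant cells.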

[14] = test system: MDA-MB-231; experiment: Antiproliferative activity against human wild type MDA-MB-231 cells assessed as inhibition of cell growth at 10 to 30 uM measured for 24 hrs in presence of 5-Iodotubercidin by trypan blue staining based MTT assay; conditions: dose 10-30 µM; summary of the method: as §3
[15] = test system: MDA-MB-231; experiment: Antiproliferative activity against human wild type MDA-MB-231 cells assessed as inhibition of cell growth at 10 uM measured at 24 to 96 hrs by trypan blue staining based MTT assay; conditions: time 24-96 hrs; summary of the method: as §3
[16] = test system: MDA-MB-231; experiment: Antiproliferative activity against human wild type MDA-MB-231 cells assessed as inhibition of cell growth at 3 uM measured at 24 hrs by trypan blue staining based MTT assay; summary of the method: as §3
[17] = test system: MDA-MB-231; experiment: Antiproliferative activity against human wild type MDA-MB-231 cells assessed as inhibition of cell growth at 3 uM measured at 24 hrs in presence of 5-Iodotubercidin by trypan blue staining based MTT assay; summary of the method: as §3
[18] = test system: MDA-MB-231; experiment: Antiproliferative activity against human wild type MDA-MB-231 cells assessed as inhibition of cell growth at 3 uM measured at 96 hrs by trypan blue staining based MTT assay; summary of the method: as §3
[19] = test system: MDA-MB-231; experiment: Antiproliferative activity against human ADK-L knockdown MDA-MB-231 cells assessed as inhibition of cell growth at 1 to 3 uM measured at 24 hrs in presence of 5-iodotubercidin by trypan blue staining based MTT assay; conditions: dose 1-3 µM; summary of the method: as §3
[20] = test system: MDA-MB-231; experiment: Antiproliferative activity against human wild type MDA-MB-231 cells assessed as inhibition of cell growth at 3 uM measured at 48 hrs by trypan blue staining based MTT assay; summary of the method: as §3
[21] = test system: MDA-MB-231; experiment: Antiproliferative activity against human ADK-L knockdown MDA-MB-231 cells assessed as inhibition of cell growth at 1 to 3 uM measured at 24 hrs by trypan blue staining based MTT assay; conditions: dose 1-3 µM; summary of the method: as §3

Row | SMILES | inhibition at 10 µM [1] [%] | inhibition at 10 µM [2] [%] | inhibition at 10 µM [3] [%] | inhibition at 10 µM [4] [%] | inhibition at 10 µM [5] [%] | inhibition at 10 µM [6] [%] | GI50 [7] [µM] | LC50 (concentration giving 50% net cell kill) [7] [µM] | TGI [7] [µM] | GI50 [8] [µM] | LC50 (concentration killing 50% of starting cells) [8] [µM] | TGI [8] [µM] | GI50 [9] [µM] | LC50 (50% lethal concentration) [9] [µM] | TGI [9] [µM] | GI50 [10] [µM] | TGI [10] [µM] | GI50 [11] [µM] | TGI [11] [µM] | CC50 [11] [µM] | further results
1 | c1ccc(-c2nc(N3CCNCC3)c3oc(-c4ccccc4)nc3n2)cc1 | 162 | 187 | 161 | 106 | 142 | 174 | 1.48 | 7.4 | 3.31 | 1.76 | 6.1 | 3.28 | 1.88 | 8.8 | 4.07 | 1.77 | 3.41 | 2.1 | 4.95 | > 100 | GI50 [12]: 1.73 µM; TGI [12]: 3.42 µM; Activity [13]: Active; Activity [14]: Active; Activity [15]: Active; Activity [16]: Active; Activity [17]: Active; Activity [18]: inactive; Activity [19]: Active
2 | Nc1ncnc2c1c(I)cn2[C@@H]1O[C@H](CO)[C@@H](O)[C@H]1O | – | – | – | – | – | – | – | – | – | – | – | – | – | – | – | – | – | – | – | – | Activity [20]: Active; Activity [21]: Active
3 | Cc1ccc(-c2nc(N3CCCNCC3)c3oc(-c4ccc(C)cc4)nc3n2)cc1 | 165 | 179 | 0 | 10 | 146 | 95 | 1.85 | 8.14 | 3.88 | 1.69 | 5.73 | 3.11 | 12.6 | 80.9 | 31.9 | 16.3 | 35 | 1.94 | 4.17 | 8.96 | LC50 (concentration giving 50% net cell kill) [10]: 75.2 µM; GI50 [12]: 1.96 µM; TGI [12]: 4.39 µM
4 | c1ccc(-c2nc(N3CCCNCC3)c3oc(-c4ccccc4)nc3n2)cc1 | 132 | 180 | 131 | 126 | 123 | 171 | 1.41 | 5.69 | 2.83 | 1.56 | 5.65 | 2.97 | 1.86 | 9.16 | 4.13 | 1.73 | 3.18 | 1.69 | 3.48 | 7.15 | LC50 (concentration giving 50% net cell kill) [10]: 5.86 µM; GI50 [12]: 1.48 µM; LC50 (concentration giving 50% net cell kill) [12]: 5.54 µM; TGI [12]: 2.87 µM
